Here are results for eleven molecules from PMC4066744 (Nucleic Acids Research, 2014).

In experiment [1] the target is KIX domain from mouse CBP 586-672 (mouse) (UniProt P45481). Description: fluorescence polarisation.
Experiment [2] deals with KIX domain of CBP/p300 (mouse CBP 586–672) (Mus musculus, UniProt P45481). It counts as binding. The conditions noted are these: for decrease in affinity for the KIX domain relative to native E2A AD2–1: mutant peptide versus wild-type E2A AD2–1, fluorescence anisotropy titration. The procedure, abridged: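 Mouse CBP KIX (586–672), E. coli BL21(DE3)-expressed, purified, with final size exclusion in 20 mM MES pH 6.0, 1 mM β-mercaptoethanol (same buffer for titration). KIX spiked with 100 nM FITC-peptide titrated into that peptide. Ex 492/em 523 nm; three readings per injection averaged. Kd from quadratic one-site fit plus linear non-specific term. Mutant-peptide series run in triplicate; mean ± standard error.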

In experiment [3] the target is KIX^ΔPCETsite (Phe612Ala/Asp622Ala/Arg624Ala/Lys667Glu quadruple KIX mutant) (Mus musculus, UniProt P45481, D622A/F612A/K667E/R624A). It is filed as binding. The conditions noted are these: 250 μM versus 17 μM.
For experiment [4], the target named is KIX domain from mouse CBP 586-672 (mouse, UniProt P45481 586-672). Description: NMR titration.
Sequence of KIX domain from mouse CBP 586-672 (P45481 586-672): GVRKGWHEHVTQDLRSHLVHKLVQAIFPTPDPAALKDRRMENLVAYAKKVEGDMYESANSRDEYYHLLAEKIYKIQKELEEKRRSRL

Sequence of KIX domain of CBP/p300 (mouse CBP 586–672) (P45481 586-672): as above
Sequence of KIX domain from mouse CBP 586-672 (mouse) (P45481 586-672): as above
Sequence of KIX^ΔPCETsite (Phe612Ala/Asp622Ala/Arg624Ala/Lys667Glu quadruple KIX mutant) (P45481 586-672 F612A/D622A/R624A/K667E): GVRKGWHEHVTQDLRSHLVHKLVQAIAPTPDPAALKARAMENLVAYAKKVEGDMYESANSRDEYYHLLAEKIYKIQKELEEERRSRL

Regarding “E2A AD2-1 His402Ala FITC-labelled synthetic mutant peptide (from UniProt P15923 394-407)”, the Kd in experiment [1] was 13.5 µM. This counts as double-digit micromolar.
Same read-out and setting: then “E2A AD2-1 Leu397Ala FITC-labelled synthetic mutant peptide (from UniProt P15923 394-407)”, with 102 µM.
With “Ac-EDHADEAIHVLRSH-NH2 (N-terminus and C-terminus assumed) [E2A AD2–1 Leu397Ala]”, the “decrease in affinity for the KIX domain relative to native E2A AD2–1” value in experiment [2] stood at 6 fold.
In the case of “Ac-EDHLDEAIHVLRSHY-NH2 [E2A AD2–1 (C-terminal tyrosine)]”, binding in experiment [2] was put at a Kd of 21 ± 5 µM.
For the molecule Ac-EDHLDEAIHVLRSH-NH2 [E2A AD2–1], in experiment [3], the “decrease in affinity of KIX^ΔPCETsite mutant relative to native KIX” value amounted to 15 fold.
As to “E2A AD2-1 Leu404Ala FITC-labelled synthetic mutant peptide (from UniProt P15923 394-407)”, the Kd in experiment [1] was 86 µM.
As for “E2A AD2-1 Ala400Leu FITC-labelled synthetic mutant peptide (from UniProt P15923 394-407)”, the Kd in experiment [1] was 7.2 µM. Against the preceding molecule, the Kd is about 12-fold lower.
With “Ac-EDHLDEAIHVARSH-NH2 (N-terminus and C-terminus assumed) [E2A AD2–1 Leu404Ala]”, in experiment [2], the “decrease in affinity for the KIX domain relative to native E2A AD2–1” value is “approximately 5 fold”.
In the case of “Ac-EDHLDEAIHVLRSHAVGTAGDMHTLLP-NH2 [E2A AD2–1/2]”, binding in experiment [2] was put at a Kd of 21 ± 3 µM.
With “E2A AD2-1 Ile401Ala FITC-labelled synthetic mutant peptide (from UniProt P15923 394-407)”, in experiment [1], the Kd was 106 µM.

B1: Unfused recombinant E2A AD2-1/2 (E2A residues 394-420) (peptide)
chain: EDHLDEAIHVLRSHAVGTAGDMHTLLP
As for B1, the binding result in experiment [4] is listed as “binds”.
